Results from different studies.
Each line is one published result; the experiments were not run side by side.
Target: Histone deacetylase 1 (HDAC1, Homo sapiens, UniProt Q13547)

O=C(NO)c1ccc(NC(=O)C2(c3ccccc3)CCOCC2)c(F)c1
IC50 (enzyme activity, inhibitor): 73 nM

CCCON(Cc1ccc(C(=O)NO)cc1)C(=O)Nc1ccc(N(C)C)cc1
IC50 (enzyme activity, inhibitor, fluorescence): 715 nM

O=C(NO)c1ccc(NC(=O)C2(c3ccc(C(F)(F)F)c(F)c3)CCCC2)cc1
IC50 (enzyme activity, inhibitor): 222 nM

CCC[C@H](NC(=O)C1CN(C)C1)c1ncc(-c2cc3ccccc3nc2OC)[nH]1
IC50 (enzyme activity, inhibitor, fluorescence): 280 nM

O=C(NO)c1ccc(NC(=O)C2(c3ccc(Cl)cc3)CCCC2)c(F)c1
IC50 (enzyme activity, inhibitor): 774 nM

C=CCC[C@@H]1NC(=O)[C@H]2CCCN2C(=O)[C@H](Cc2ccccc2)NC(=O)C(C)(C)NC1=O
IC50 (enzyme activity, inhibitor): > 300000 nM

C/C=C1\NC(=O)[C@H]2CSSCC/C=C/[C@H](CC(=O)N[C@H](C(C)C)C(=O)N2)OC(=O)[C@H](C(C)C)NC1=O
Kd (cell-free assay): 3.17 nM

CCCON(Cc1ccc(C(=O)NO)cc1)C(=O)Nc1ccccc1
IC50 (enzyme activity, inhibitor, fluorescence): 742 nM

CC(C)C[C@H]1CC(=O)N[C@@H](C)C(=O)N[C@@H](CCCCCC(=O)O)C(=O)N[C@@H](Cc2c[nH]c3ccccc23)C(=O)N1
IC50 (enzyme activity, inhibitor): 100 nM

O=C(CCCCCCC(=O)Nc1ccc([C@H]2O[C@@H](CSc3nc(-c4ccccc4)c(-c4ccccc4)o3)C[C@@H](c3ccc(CO)cc3)O2)cc1)NO
Kd (cell-free assay): > 30200 nM

CCCC[C@H](NC(=O)C1CN(C)C1)c1ncc(-c2cc3ccccc3nc2OC)[nH]1
IC50 (enzyme activity, inhibitor): 68 nM

Cc1nc2ccccc2n1Cc1ccc(C(=O)NO)cn1
IC50 (enzyme activity, inhibitor): 27900 nM
